From PubChem
PPC-1+TRAIL kill = kills PPC-1 cancer cells in the presence of TRAIL. PPC-1 cells + TRAIL, ATPLite viability luminescence. cell killing (% activity), % at 4 µM or 5 µM. 220,000 tested, 0.41% active. AID 1443;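 active means cell killing above 50% in the first pass at 4 µM, then a duplicate retest at 5 µM averaging 50% or more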;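 further: plate controls were cells with TRAIL plus DMSO for no effect and medium-only wells lacking cells for full effect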
beta cell repl = inducers of beta-cell replication in MIN6 cells; proliferation, % at 10 µM; 330,000 tested, 0.29% active; AID 2380; MIN6 cells proliferation, ATPlite luminescence, 48 h; cells starved in 0.2% serum; 100% = growth in 10% serum;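 active means compounds whose signal lies at least 3.5 SD above the mean of all wells on their plate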;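 further: 0% = DMSO-treated cells in low-serum medium and 100% = 10% serum control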
FLuc act counter = firefly luciferase counter-screen for stimulation assays; AID 1027; ATPlite luciferase biochemical, luminescence, 10 min; 0 = ATP-free wells, 1 = DMSO control; P08659; 200,000 tested, under 10 active; activation factor at 10 µM;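 active means luciferase activation factor, scaled between plate controls, of at least 2 with compound at 10 µM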
Target sequence (P08659 whole entry, looked up): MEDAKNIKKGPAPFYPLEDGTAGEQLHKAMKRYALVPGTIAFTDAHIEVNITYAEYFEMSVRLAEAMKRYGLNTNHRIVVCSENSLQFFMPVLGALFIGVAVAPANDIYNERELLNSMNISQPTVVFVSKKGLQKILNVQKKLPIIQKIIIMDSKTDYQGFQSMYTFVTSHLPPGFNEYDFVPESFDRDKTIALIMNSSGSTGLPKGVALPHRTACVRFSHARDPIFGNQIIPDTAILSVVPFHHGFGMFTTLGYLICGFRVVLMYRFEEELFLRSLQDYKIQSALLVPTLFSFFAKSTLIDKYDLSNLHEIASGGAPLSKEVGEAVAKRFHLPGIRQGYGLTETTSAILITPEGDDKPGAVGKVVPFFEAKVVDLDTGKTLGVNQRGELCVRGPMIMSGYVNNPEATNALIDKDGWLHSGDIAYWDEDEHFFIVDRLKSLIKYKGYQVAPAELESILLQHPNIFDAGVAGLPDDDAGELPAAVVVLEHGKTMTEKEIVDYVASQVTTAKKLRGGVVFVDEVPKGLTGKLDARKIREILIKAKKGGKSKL
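Assay system: Luciferase/luciferin detection reagent, cell-free biochemical luciferase assay / Read-out: luciferase activation / Benchmarks: No-ATP low control, compound-free enzyme-plus-ATP high control / Medium: PBS buffer for ATP / Detection: luminescence measurement of luciferase light output / Schedule: 10 min at ambient temperature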
FLuc inhib CS = counter-screen for luciferase assay inhibitors: firefly luciferase inhibition; P08659; ATPLite firefly luciferase biochemical luminescence, 10 min; inhibition, % at 10 µM; 200,000 tested, 1.5% active; AID 1006;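 active means inhibition above about 50% when tested at 10 µM, limit read from the data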
iPSC survival up = enhancers of human iPSC single-cell survival; hiPSC single-cell survival, ATPlite luminescence; 100% = ROCK inhibitor wells, 0% = DMSO; survival enhancement, % at 20 µM; 360,000 tested, 0.044% active; in the data active means survival enhancement above about 18%;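 further: cells exposed to compounds for 16 hours before the ATP read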
C8 TRAIL sens = caspase-8 TRAIL sensitization; NB7+C8 cells + TRAIL, ATPlite viability luminescence; inhibition (viability loss, TRAIL sensitization), % at 10 µM; 360,000 tested, 1% active;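 active means compounds causing at least 50% loss of cell viability in the single-dose screen, relative to plate controls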
Active calls of the source: *; · = no result shown. Hits are enriched below; roughly 1.8% of the tested compounds scored in any of these assays.

SMILES | PPC-1+TRAIL kill | beta cell repl | FLuc act counter | FLuc inhib CS | iPSC survival up | C8 TRAIL sens
COc1ccc(Nc2ccnc3ccccc23)cc1 | 9.4 | -1.0 | 1.1 | -7.0 | 6.1 | -4.3
C(=Cc1nc2ccccc2o1)c1ccc2c(c1)OCO2 | · | · | · | · | -4.5 | 79.6*
Cc1cc(C)c(C(=O)Nc2ccc3c(c2)OCCO3)c(C)c1 | · | · | · | · | 2.8 | 0.0
Cc1cccc(-n2ncc3c(N4CCC(C)CC4)ncnc32)c1 | 21.7 | -0.9 | 0.6 | 44.2 | -0.4 | 50.1*
COc1cccc(OC(=O)c2ccccc2)c1OC(=O)c1ccccc1 | · | · | · | · | 0.9 | 7.9
Cc1ccc(-c2nc3sc(C(N)=O)c(N)c3c3c2CCCC3)cc1 | 54.6* | 0.0 | 1 | -2.7 | 2.3 | 14.9
O=[N+]([O-])c1ccc(Br)c(CN2CCN(c3ncc(Cc4ccccc4)cn3)CC2)c1 | · | · | · | · | · | 1.0
Cc1cc(C)cc(NC(=O)c2ccc(S(=O)(=O)C(F)F)cc2)c1 | 11.8 | -2.4 | 0.8 | 18.0 | -2.5 | 10.1
Cc1ccc(NC(=O)c2cccc(NC(=O)CC3SC(N4CCCCC4)=NC3=O)c2)nc1 (centres undefined) | · | 0.5 | · | · | -0.3 | 17.4
O=c1c2ccccc2oc2cc(C#CC3(O)CCCCC3)ccc12 | · | -7.5 | · | · | -2.8 | 79.0*
N/C(Cc1cccc2ccccc12)=N\OC(=O)c1cccs1 | 7.7 | -3.8 | 1 | -2.0 | 3.0 | -3.8
CCCOC(=O)Nc1ccc(N2CCCCC2)cc1 | 38.4 | -3.6 | 0.4 | 58.6* | -1.4 | 33.5
C=CC[C@@H](CC(=O)N[C@H](CO)Cc1ccccc1)C(=O)N[C@H](COC(=O)[C@@H](CC=C)CC(=O)OC(C)(C)C)Cc1ccccc1 | · | -5.0 | · | · | -1.3 | -9.5
N#Cc1ccccc1NC(=O)COC(=O)/C=C/c1cn(-c2ccccc2)nc1-c1ccc(Cl)cc1 | 16.0 | · | 1 | -4.2 | -0.4 | 61.0*
O=C(COC(=O)c1cccc(-n2cnnn2)c1)c1ccccc1 | · | 0.8 | · | · | 0.1 | -7.2
COC(=O)c1c(NC(=O)c2ccc([N+](=O)[O-])o2)sc2c1CCN(C(C)C)C2 | · | -7.3 | · | · | 0.0 | 53.4*
COc1ccc2c(c1O)C(=O)c1ccccc1C2=O | 10.3 | 8.0 | 1 | 1.7 | · | ·
CCN(CC)c1ccc(/C=C/c2ccc3ccc(OC)cc3[n+]2CC)cc1 | · | -5.2 | · | · | -0.4 | 56.5*
COc1ccc2c(n1)Sc1nc3ccccc3nc1N2 | 18.7 | · | · | · | 0.5 | 77.0*
O=C(NC1CCN(Cc2ccccc2)CC1)c1[nH]c(C(F)(F)F)nc1-c1ccccc1 | · | · | · | · | 3.9 | -7.6
O=C(COc1ccc(S(=O)(=O)N2CCCCC2)cc1Cl)N1CCOCC1 | · | -1.8 | · | · | 2.3 | 9.4
CCCCNC(=O)C1c2ccccc2OCC(=O)N1CCc1ccccc1 (centres undefined) | · | · | · | · | -0.3 | -7.2
COc1ccc(N2CCN(C(=O)COC(=O)CCc3ccccc3OC)CC2)cc1 | · | 2.3 | · | · | -0.5 | -6.6
Fc1cccc(/C=N/Nc2ccc3ccccc3n2)c1 | -3.1 | -3.0 | 0.3 | 70.8* | -1.5 | 38.2
COc1ccc2nc(C)cc(N/N=C/c3ccc(F)cc3)c2c1 | · | -4.0 | · | · | -1.0 | 93.5*
SMILES | PPC-1+TRAIL kill | beta cell repl | FLuc act counter | FLuc inhib CS | iPSC survival up | C8 TRAIL sens
O=C(/C=C/Nc1ccc(F)c(F)c1)c1cccs1 | 21.7 | -1.4 | 0.2 | 80.4* | -2.7 | 38.3
COc1ccc(NC(=O)CSCc2cc(=O)n3nc(C4CC4)sc3n2)cc1 | · | -1.1 | · | · | -0.6 | -30.7
O=C(CCl)N1CCN(S(=O)(=O)c2ccc3c(c2)CCC3)CC1 | · | -7.6 | · | · | 0.5 | 91.1*
Cc1ccc(C(=O)Nc2sc3c(c2C#N)CCCCC3)cc1C | 13.0 | -1.1 | 1 | 0.6 | -2.3 | 5.7
CN(C)CCCN(C(=O)/C=C/c1cccs1)c1nc2c(F)cccc2s1 | 14.1 | · | 1 | 4.4 | -0.5 | 55.0*
Nc1c(N(CCC2=CCCCC2)C(=O)COc2ccc(F)cc2Cl)c(=O)[nH]c(=O)n1Cc1ccccc1 | · | · | · | · | 0.1 | 88.2*
COc1ccc2cc(-c3ccccc3)ncc2c1 | · | -3.8 | · | · | -3.3 | 62.3*
COc1ccc(NS(=O)(=O)c2ccc(C)c(NC(=O)CNC(=O)c3ccco3)c2)cc1 | · | -0.4 | · | · | -0.5 | 8.9
CCC(C)[C@H](NC(=O)Nc1ccccc1F)C(=O)OC (some centres undefined) | 2.3 | -2.2 | · | · | -0.5 | -4.2
O=C(CCNC(=O)c1ccc(Cl)cc1)Nc1cccc(S(=O)(=O)N2CCCCCC2)c1 | · | -4.8 | · | · | 1.0 | 5.4
CC(Oc1coc(CN2CCN(C(=O)c3ccco3)CC2)cc1=O)c1ccccc1 (centres undefined) | · | 3.4 | · | · | -0.5 | 0.7
CCN1/C(=C\c2ccc3cc(C)ccc3[n+]2CC)Sc2cc(C)c(C)cc21 | 39.0 | · | 1 | -0.6 | -3.9 | 20.8
Cc1cc(N)n(-c2cc(C)c3ccccc3n2)n1 | 47.6 | -6.2 | 0.2 | 83.6* | -3.3 | 60.0*
C(/CCc1ccccc1)=N\Nc1nc2ccccc2[nH]1 | 14.3 | -4.4 | 0.2 | 83.9* | -2.3 | 18.4
COc1ccc(/C(N)=N/OC(=O)CSc2ccccc2)cc1 | -17.5 | -1.1 | 1 | 3.3 | 0.7 | 5.4
C/C(=N\NC(=O)c1ccc(O)cc1)c1cccc(NC(=O)c2ccccc2C)c1 | · | -6.4 | · | · | -0.4 | 62.6*
Cc1ccc(Nc2nc(C)cs2)cc1 | · | -4.1 | 0.5 | 54.1* | -1.8 | 20.9
COC(=O)c1c(NC(=O)Cc2ccccc2)sc2c1CC(C)(C)NC2(C)C | · | -4.9 | · | · | -2.5 | -8.4
CC(C)(C)c1ccc(C(=O)O/N=C(\N)Cc2cccs2)cc1 | · | · | · | · | -2.3 | 94.2*
O=C(N/N=C/c1ccncc1)c1ccccn1 | · | -4.9 | · | · | 4.0 | 0.4
Cc1ccc(C(=O)N/N=C\c2c(C)nn(-c3ccccc3)c2Cl)cn1 | 2.9 | -2.4 | 0.5 | 51.4* | -1.3 | 45.2
CCCCC1Cc2[nH][nH]c(=O)c2C(c2ccc(Cl)cc2)O1 (centres undefined) | · | · | · | · | -1.2 | -28.3
CN(C)c1ccc(/C=C2/NC(=O)NC2=O)cc1 | 36.4 | -3.6 | 0.3 | 72.7* | -2.2 | 40.5
O=C(CN(C1CCCCC1)S(=O)(=O)c1ccc(F)cc1)NCC1CCCO1 (centres undefined) | · | · | · | · | -5.5 | 94.5*
CC(C)Oc1cccc(-c2cc(C(=O)N3CCN(c4ncccn4)CC3)c3ccccc3n2)c1 | 27.2 | -3.3 | 0.6 | 38.9 | -4.0 | 47.6
CC(=O)N1CCN(C(=O)OC2CC3CC2[C@H]2CCCCN2C3=O)CC1 (some centres undefined) | · | · | · | · | 0.9 | 3.8
